The values that follow come from PMC10905627 (Oncogene, 2018).

One assay concerns the target T1, ALK5/TGFβR1 (Homo sapiens, UniProt P36897).
T1 sequence (P36897 34-503): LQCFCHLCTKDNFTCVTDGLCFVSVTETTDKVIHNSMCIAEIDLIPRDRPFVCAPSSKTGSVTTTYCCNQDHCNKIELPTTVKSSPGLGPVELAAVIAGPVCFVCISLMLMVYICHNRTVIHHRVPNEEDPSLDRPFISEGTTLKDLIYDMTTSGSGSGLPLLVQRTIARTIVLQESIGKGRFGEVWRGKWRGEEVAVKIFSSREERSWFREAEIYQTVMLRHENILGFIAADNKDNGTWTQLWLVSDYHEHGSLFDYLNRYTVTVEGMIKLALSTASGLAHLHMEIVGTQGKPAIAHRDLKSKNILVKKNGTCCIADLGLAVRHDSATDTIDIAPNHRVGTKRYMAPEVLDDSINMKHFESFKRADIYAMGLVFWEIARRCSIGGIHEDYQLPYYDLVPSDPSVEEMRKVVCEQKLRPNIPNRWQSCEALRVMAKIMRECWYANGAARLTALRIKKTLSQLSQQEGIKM
Particulars: read-out: IC50 ALK5/TGFβR1; ATP 10 μM.

In the next assay the target is T2, BMPR2 (Homo sapiens, UniProt Q13873).
T2 sequence (Q13873 27-1038): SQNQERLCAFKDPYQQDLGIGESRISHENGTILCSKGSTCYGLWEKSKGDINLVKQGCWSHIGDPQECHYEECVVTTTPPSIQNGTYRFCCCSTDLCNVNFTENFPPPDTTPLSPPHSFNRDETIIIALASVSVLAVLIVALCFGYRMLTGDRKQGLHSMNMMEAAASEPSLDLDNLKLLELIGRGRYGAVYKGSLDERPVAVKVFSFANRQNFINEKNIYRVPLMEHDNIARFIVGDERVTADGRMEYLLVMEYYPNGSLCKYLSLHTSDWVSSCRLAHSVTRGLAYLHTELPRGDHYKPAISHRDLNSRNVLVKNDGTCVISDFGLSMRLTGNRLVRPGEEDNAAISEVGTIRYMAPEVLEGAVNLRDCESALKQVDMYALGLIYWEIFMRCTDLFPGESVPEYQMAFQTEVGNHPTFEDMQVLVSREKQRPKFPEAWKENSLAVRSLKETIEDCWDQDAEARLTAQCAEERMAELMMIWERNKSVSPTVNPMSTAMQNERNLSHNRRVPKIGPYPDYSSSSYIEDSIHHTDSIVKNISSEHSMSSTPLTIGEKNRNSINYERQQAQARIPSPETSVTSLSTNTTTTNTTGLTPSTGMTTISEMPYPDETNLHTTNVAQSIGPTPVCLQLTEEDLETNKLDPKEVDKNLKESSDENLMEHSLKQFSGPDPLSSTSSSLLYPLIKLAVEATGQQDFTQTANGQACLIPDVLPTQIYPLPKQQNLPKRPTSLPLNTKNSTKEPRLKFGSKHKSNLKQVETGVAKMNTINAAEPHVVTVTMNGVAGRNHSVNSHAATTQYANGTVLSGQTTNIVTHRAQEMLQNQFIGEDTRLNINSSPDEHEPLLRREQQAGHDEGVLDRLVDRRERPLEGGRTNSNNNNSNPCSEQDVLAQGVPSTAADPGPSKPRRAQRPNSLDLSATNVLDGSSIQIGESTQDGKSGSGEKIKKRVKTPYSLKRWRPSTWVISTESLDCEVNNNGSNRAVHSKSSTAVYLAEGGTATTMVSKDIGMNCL
The assay can be described thus: IC50 kinase assay BMPR2. The class given is biochemical.

The next assay relates to A549 cells. The assay can be described thus: Cell growth A549. The class given is cell-based, human. Particulars: A549, activating K-Ras mutation. In short, it runs like this:
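A549 cells grown in DMEM with 5% FBS, seeded in six-well plates and exposed to test compound from the following day for the set time. Live and dead cells were counted on a Vi-CELL analyser by trypan blue exclusion, 500 cells per sample.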

Read-outs that look alike come from different tables or passages of the source.

Take `c1ccc2c(-c3cnn4cc(-c5ccc(OCCN6CCCCC6)cc5)cnc34)ccnc2c1` [JL5]: the IC50 was 0.44 µM at ALK5/TGFβR1; 8.51 µM on BMPR2 (read-out: IC50 BMPR2, ATP 10 μM); approximately 8 µM at BMPR2 (read-out: IC50 for the BMP type II receptor BMPR2). Further, the “growth of A549 cells” value in the assay on A549 cells is recorded as “suppressed growth”.
